Data reported in ChEMBL document CHEMBL3112463, “Synthesis and biological activity of polyalthenol and pentacyclindole analogues” (2014).

Legend:
Format in all cases: functional
WiDr = test: Antiproliferative activity against human WiDr cells assessed as growth inhibition after 48 hrs by SRB assay
How it was run: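 WiDr cells seeded at 20,000 cells/well after trypsinization into antibiotic-containing medium (trypan blue viability >97%). Culture at 37 °C, 5% CO₂ with foetal calf serum and 2 mM L-glutamine. Exposure to triplicate compound dilutions from DMSO stocks (0.25% v/v DMSO control) started day 1, lasting 48 h. Fixed with ice-cold 50% TCA, 60 min at 4 °C, then SRB, OD 492 nm background-subtracted.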

T47D = test: Antiproliferative activity against human T47D cells assessed as growth inhibition after 48 hrs by SRB assay
How it was run: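 T-47D cells grown at 37 °C, 5% CO₂ in serum- and 2 mM L-glutamine-containing medium. Trypsinized, viability >97% by trypan blue, seeded at 15,000 cells/well. Compounds added day 1 in triplicate dilutions (DMSO vehicle 0.25% v/v as control) for 48 h. Cold 50% TCA fixation 60 min at 4 °C, SRB read at 492 nm with blank correction.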

HeLa = test: Antiproliferative activity against human HeLa cells assessed as growth inhibition after 48 hrs by SRB assay
How it was run: (§1)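 Cells maintained at 37 °C, 5% CO₂ in medium with foetal calf serum and 2 mM L-glutamine. Trypsinized into antibiotic medium, >97% viable by trypan blue, plated at 10,000 cells/well. Triplicate dilutions from DMSO stocks (0.25% v/v DMSO control) added on day 1 for 48 h. TCA fixation (50%, 4 °C, 60 min), SRB stain, OD 492 nm corrected for medium-only blank.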

SW1573 = test: Antiproliferative activity against human SW1573 cells assessed as growth inhibition after 48 hrs by SRB assay; settings: SW1573, 48 h; how it was run: as §1
[1] = Antiproliferative activity against human HBL100 cells assessed as growth inhibition after 48 hrs by SRB assay; settings: HBL-100, 48 h; how it was run: as §1
A549 = test: Antiproliferative activity against human A549 cells assessed as growth inhibition after 48 hrs by SRB assay; settings: A549, 48 h
How it was run: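 Cells kept in medium with foetal calf serum and 2 mM L-glutamine at 37 °C, 5% CO₂. Trypsinized, resuspended in penicillin/streptomycin medium, >97% trypan blue viability, seeded at 10,000 cells/well. Compounds from DMSO stocks (0.25% v/v DMSO control), triplicate dilutions, added day 1 for 48 h. Fixed with cold 50% TCA for 60 min at 4 °C, then SRB staining, OD 492 nm, background corrected.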

| SMILES | GI50 (WiDr) | GI50 (T47D) | GI50 (HeLa) | GI50 (SW1573) | GI50 [1] | GI50 (A549) |
| --- | --- | --- | --- | --- | --- | --- |
| COC(=O)[C@@]1(C)CCC=C2[C@@H]1CC[C@@H](C)[C@]2(C)Cc1c[nH]c2ccc(Br)cc12 | 20 µM | 16 µM | 10 µM | 12 µM | 16 µM | 15 µM |
| COC(=O)[C@@]1(C)CCC=C2[C@@H]1CC[C@@H](C)[C@]2(C)Cc1c(C)[nH]c2ccc(C(F)(F)F)cc12 | 21 µM | 21 µM | 12 µM | 15 µM | 16 µM | 17 µM |
| Cc1c(C[C@]2(C)C3=CCC[C@](C)(C(=O)O)[C@H]3CC[C@H]2C)c2cc(Cl)ccc2n1C(c1ccccc1)c1ccccc1 | 16 µM | 13 µM | 5.5 µM | 13 µM | 13 µM | 9.1 µM |
| COC(=O)[C@@]1(C)CCC=C2[C@@H]1CC[C@@H](C)[C@]2(C)Cc1c(C)n(C(c2ccccc2)c2ccccc2)c2ccc(Cl)cc12 | > 100 µM | > 100 µM | > 100 µM | > 100 µM | > 100 µM | > 100 µM |
| COC(=O)[C@@]1(C)CCC=C2[C@@H]1CC[C@@H](C)[C@]2(C)Cc1c(C)[nH]c2ccccc12 | 19 µM | 17 µM | 11 µM | 14 µM | 14 µM | 15 µM |
| COC(=O)[C@@]1(C)CCC=C2[C@@H]1CC[C@@H](C)[C@]2(C)Cc1c(C)[nH]c2c(Cl)cccc12 | 29 µM | 27 µM | 17 µM | 19 µM | 22 µM | 20 µM |
| COC(=O)[C@@]1(C)CC[C@@H]2C3=C1CC[C@@H](C)[C@]3(C)C[C@@H]1c3cccc(C)c3N[C@H]21 | 43 µM | 29 µM | 22 µM | 31 µM | 32 µM | 30 µM |
| COC(=O)[C@@]1(C)CCC=C2[C@@H]1CC[C@@H](C)[C@]2(C)Cc1c[nH]c2c(Cl)cccc12 | 31 µM | 24 µM | 14 µM | 14 µM | 19 µM | 22 µM |
| COC(=O)[C@@]1(C)CCC=C2[C@@H]1CC[C@@H](C)[C@]2(C)Cc1c(C)[nH]c2c(Br)cccc12 | 38 µM | 31 µM | 22 µM | 25 µM | 27 µM | 27 µM |
| COC(=O)[C@@]1(C)CC[C@@H]2C3=C1CC[C@@H](C)[C@]3(C)C[C@@H]1c3cc(F)ccc3N[C@H]21 | 32 µM | 27 µM | 20 µM | 27 µM | 18 µM | 25 µM |
| COC(=O)[C@@]1(C)CCC=C2[C@@H]1CC[C@@H](C)[C@]2(C)Cc1c[nH]c2ccc(F)cc12 | 8 µM | 3.9 µM | 3.7 µM | 7.3 µM | 4.8 µM | 6.2 µM |
| COC(=O)[C@@]1(C)CCC=C2[C@@H]1CC[C@@H](C)[C@]2(C)Cc1c[nH]c2c(Br)cccc12 | 32 µM | 24 µM | 13 µM | 14 µM | 18 µM | 22 µM |
| COC(=O)[C@@]1(C)CC[C@@H]2C3=C1CC[C@@H](C)[C@]3(C)C[C@@H]1c3cc(Br)ccc3N[C@H]21 | 55 µM | 31 µM | 25 µM | 45 µM | 34 µM | 40 µM |
| COC(=O)[C@@]1(C)CC[C@@H]2C3=C1CC[C@@H](C)[C@]3(C)C[C@@H]1c3cccc(Cl)c3N[C@H]21 | 67 µM | 50 µM | 31 µM | 49 µM | 52 µM | 54 µM |
| COC(=O)[C@@]1(C)CC[C@@H]2C3=C1CC[C@@H](C)[C@]3(C)Cc1c2[nH]c2ccc(C)cc12 | 19 µM | 16 µM | 11 µM | 15 µM | 11 µM | 16 µM |
| COC(=O)[C@@]1(C)CCC=C2[C@@H]1CC[C@@H](C)[C@]2(C)Cc1c[nH]c2c(C)cccc12 | 26 µM | 18 µM | 4.9 µM | 7.8 µM | 8 µM | 11 µM |
| COC(=O)[C@@]1(C)CC[C@@H]2C3=C1CC[C@@H](C)[C@]3(C)Cc1c2[nH]c2ccccc12 | 4 µM | 3.4 µM | 3.2 µM | 8.3 µM | 3.5 µM | 4.6 µM |
